Assay outcomes as filed in PubChem.
Only some compounds are listed: those with a hit (about 3.1% of all), similar ones and a draw of the others.
GalR3 antag: human GalR3 antagonism. HEK293 GalR3-CNG cAMP membrane potential fluorescence; galR3 body fused to GalR1 C-terminus. AID 651719. inhibition, % at 3 µM. 0.44% of 360,000 active;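 active = inhibition above the screen-wide average plus 3 SD, cut at about 13% in these data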;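 note: forskolin and galanin both at EC90 stimulate the cells; cAMP rise reported by CNG channel membrane potential dye signal; 0% = forskolin plus galanin with DMSO and 100% = forskolin alone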
CHO parental Ca: counter-screen for OX1R antagonists: effect in parental CHO cells | parental CHO-K1, ATP-induced calcium, Fluo-8 fluorescence | inhibition, % at 5.6 µM | 0.63% of 330,000 active | AID 463079;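 active = inhibition above that plate's mean sample inhibition plus 3 SD, cut at about 26% in these data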;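 note: 0% = ATP-challenged DMSO wells and 100% = DMSO wells without ATP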
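material = parental CHO cells | also added = ATP as calcium-mobilizing challenge | dosing = single point at 5.6 µM | detection = intracellular calcium via Fluo-8 no-wash fluorescent dye | read-out = % inhibition | benchmarks = low control ATP plus DMSO, high control DMSO only | repeats = one well per compound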
GPR7 antag: antagonists of human GPR7 (neuropeptides B/W receptor 1); P48145; 1.1% of 290,000 active; inhibition, % at 4.4 µM; GPR7-expressing cells, fluorescence antagonist assay; in the data active = inhibition above about 16%, passing the limit was not always enough;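 note: cells stimulated with the agonist NPW; 0% = agonist with vehicle and 100% = vehicle without agonist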
OX1R antag-1: OX1R (human) antagonism. OX1R-expressing cells, FRET antagonist read-out. inhibition, % at 6.6 µM. AID 485270. O43613. 1.8% of 330,000 active; in the data active = inhibition mostly above about 38%, no sharp cut-off; inactive = mostly below about 40%;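 note: 0% = agonist challenge alone and 100% = reference antagonist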
Target sequence (O43613 whole entry, looked up): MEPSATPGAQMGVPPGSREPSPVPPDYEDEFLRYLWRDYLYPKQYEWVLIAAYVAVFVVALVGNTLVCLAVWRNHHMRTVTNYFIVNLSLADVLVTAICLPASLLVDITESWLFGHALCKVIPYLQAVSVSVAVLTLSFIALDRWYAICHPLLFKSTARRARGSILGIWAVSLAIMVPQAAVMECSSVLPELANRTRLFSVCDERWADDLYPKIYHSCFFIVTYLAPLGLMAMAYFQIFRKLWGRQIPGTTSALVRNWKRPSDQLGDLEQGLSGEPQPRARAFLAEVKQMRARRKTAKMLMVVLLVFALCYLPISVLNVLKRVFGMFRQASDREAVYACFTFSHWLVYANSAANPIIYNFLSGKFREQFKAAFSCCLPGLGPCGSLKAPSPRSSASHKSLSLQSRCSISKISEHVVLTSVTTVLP
OX1R antag-2: blocks the human orexin 1 receptor; inhibition, % at 5 µM; 0.43% of 330,000 active; O43613; CHO/OX1R cells, Fluo-8 calcium fluorescence, orexin A;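 active = inhibition above its plate's threshold, mean inhibition of all tested compounds on the plate plus 3 SD, cut at about 37% in these data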;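 note: 0% = orexin A challenge wells and 100% = SB-334867-A antagonist wells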
OX1R Fluo8 conf: confirmation of human orexin 1 receptor antagonists | AID 492963 | 38% of 1,100 active | CHO/OX1R cells, orexin A calcium Fluo-8 fluorescence | inhibition, % at 5 µM | shares compounds with OX1R antag-2; in the data active = inhibition above about 29%;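 note: 0% = agonist challenge alone and 100% = reference antagonist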
CHO Ca counter: counter-screen: parental CHO calcium response change, triplicate; shares compounds with OX1R antag-2; parental CHO-K1, ATP-induced calcium, Fluo-8 fluorescence; inhibition, % at 5.6 µM; 9.3% of 1,100 active; AID 492965;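 active = inhibition above a per-plate limit, the mean inhibition of that plate's test compounds plus 3 SD, cut at about 25% in these data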;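 note: 0% = ATP challenge with DMSO and 100% = DMSO without ATP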
OX1R HTRF confirm: OX1R (human) antagonism, HTRF confirmed | shares compounds with OX1R antag-1 | OX1R-expressing cells, HTRF antagonist assay | inhibition, % at 6.6 µM | 49% of 1,800 active; in the data active = inhibition above about 55%;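 note: CHO cells expressing OX1R stimulated with orexin A at about EC80; 0% = agonist challenge alone and 100% = reference antagonist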
CHO-K1 HTRF cnt: counter-screen for OX1R antagonists: effect in parental CHO-K1 cells; HTRF counterscreen; shares compounds with OX1R antag-1; AID 493232; inhibition, % at 6.6 µM; 48% of 1,800 active; in the data active = inhibition above about 17%;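 note: 0% = agonist challenge with vehicle and 100% = vehicle alone without agonist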
* = called active by the depositor; x = not tested or not shown.

SMILES	GalR3 antag	CHO parental Ca	GPR7 antag	OX1R antag-1	OX1R antag-2	OX1R Fluo8 conf	CHO Ca counter	OX1R HTRF confirm	CHO-K1 HTRF cnt
COc1ccc2[nH]c(=O)cc(C(=O)O)c2c1	-3	-13	13	-4	-15	x	x	x	x
CCN(CC)c1ccc(/C=C(\C#N)c2ccccn2)cc1	x	-7	-4	80*	34	4	-7	90*	9
Cc1nc2c(-c3ccccc3)c(C)nn2c(N)c1-c1ccccc1	-4	-17	-6	81*	46*	27	6	79*	12
Cc1ccc(C)c(NC(=O)Nn2cnnc2)c1	-2	3	8	14	8	x	x	x	x
COc1ccc(OC)c(NC(=O)c2cc(OC(C)=O)cc(C(=O)Nc3cc(OC)ccc3OC)c2)c1	-8	-10	-19	85*	39	54*	-2	85*	5
OC(CN1c2ccccc2Sc2ccccc21)Cn1nnc2ccccc21 (stereo unspecified)	-4	-20	-2	63*	42	31*	-13	52	1
CN(Cc1ccccc1)C(=O)Cn1c(=O)oc2cc(S(=O)(=O)NCc3ccccc3)ccc21	0	7	2	48*	25	47*	7	88*	-10
Cc1ccc[n+](Cc2ccc([N+](=O)[O-])cc2)c1	-7	0	-9	37	-6	x	x	x	x
CCOc1ccc(N2CC(C(=O)NC3CCCCCC3)CC2=O)cc1 (stereo unspecified)	-9	-2	-5	12	-17	x	x	x	x
C=CCC(COCc1ccccc1)NS(=O)(=O)c1ccccc1Br (stereo unspecified)	-4	-11	x	49	34	8	-7	x	x
O=C(C(=O)N1CCN(Cc2ccccc2)CC1)c1c[nH]c2ccccc12	-4	-9	x	4	-7	x	x	x	x
O=C(C1CCCN(S(=O)(=O)c2cccc3nsnc23)C1)N1CCc2ccccc21 (stereo unspecified)	0	5	-12	103*	27	-7	-13	25	10
CCCCc1ccc(S(=O)(=O)NCCc2ccncc2)cc1	-4	19	-2	76*	26	0	6	36	3
COc1ccc(/[N+]([O-])=C/c2ccco2)cc1	-4	0	x	4	-3	x	x	x	x
CCc1ccccc1N1CC(C(=O)Nc2cc(C)on2)CC1=O (stereo unspecified)	-2	2	3	21	-12	x	x	x	x
Cc1cc2nc(-c3ccc[nH]c3=O)n(Cc3ccc(F)cc3)c2cc1C	-10	-14	-1	-4	-12	x	x	x	x
Cc1cccc(NC(=O)NNC(=O)c2cc(-c3ccccc3Cl)nc3ccccc23)c1	x	-18	-13	83*	44*	38*	6	92*	4
O=C(Nc1ccccc1)c1ccc(NCC2CCCO2)c([N+](=O)[O-])c1 (stereo unspecified)	-10	-10	-1	32	-9	x	x	x	x
COCCNC(=O)C(c1ccc(C)cc1)N(Cc1cccs1)C(=O)CCC(=O)Nc1ccccn1 (stereo unspecified)	-7	-5	-8	75*	22	25	-14	82*	-1
CCN(CC)c1ccc(NC(=O)Cn2c(C(C)NC(=O)c3ccccc3)nc3ccccc32)cc1 (stereo unspecified)	-2	-1	3	93*	54*	61*	-13	88*	3
Cc1cc2nc3c(=O)[nH]c(=S)[nH]c3nc2cc1NC(=O)C(F)(F)F	-9	20	-1	49*	29	7	4	47	88*
CCOc1ccccc1C(=O)Nc1ccc(C(=O)c2ccccc2)cc1	-9	-21	-5	55*	17	20	3	67*	18*
O=S(=O)(c1ccc2c(c1)C(O)c1ccccc1CC2)C(F)(F)F (stereo unspecified)	0	13	x	34*	52*	20	17	34	1
CCN(CC)CCNC(=O)C(Cl)=C1C(Cl)=C(Cl)C(Cl)=C1Cl	-7	x	x	x	x	x	x	x	x
CCOc1ccccc1C(=O)Nc1ccc2nc3n(c(=O)c2c1)CCCCC3	-3	-25	-1	91*	94*	79*	1	93*	11
SMILES	GalR3 antag	CHO parental Ca	GPR7 antag	OX1R antag-1	OX1R antag-2	OX1R Fluo8 conf	CHO Ca counter	OX1R HTRF confirm	CHO-K1 HTRF cnt
CS(=O)(=O)c1ccc(C(=O)Nc2cccc(-c3nc4ccccc4[nH]3)c2)cc1	1	-9	-15	72*	29	21	-5	63*	8
CC(=O)Nc1ccc(NC(=O)CSc2ccc(-c3cccs3)nn2)cc1	0	0	1	20	-3	x	x	x	x
O=C(Cc1c[nH]c2ccccc12)Nc1ccc(Nc2cccnc2)c(-c2ccc(-c3ccccc3)cc2F)c1	-3	x	x	x	x	x	x	x	x
Cc1cc(NC(=O)CCC(=O)N(Cc2cccs2)C(C(=O)NC2CCCC2)c2ccccc2)no1 (stereo unspecified)	-1	-19	-5	92*	51*	44*	-33	93*	1
Cc1cc(NC(=O)CN2C(=O)NC(C)(c3ccccc3Cl)C2=O)no1 (stereo unspecified)	-2	-10	x	-2	-5	x	x	x	x
Cc1cnc(NC(=O)c2ccc(-c3nc4ccccc4s3)o2)s1	5	-27	-9	106*	82*	83*	-8	101*	10
COc1ccccc1C(=O)NCCc1c(C)[nH]c2c(C)ccc(F)c12	-8	12	-6	50*	26	2	-22	32	-4
O=S(=O)(Nc1ccc(S(=O)(=O)Nc2ccccc2)cc1)c1ccccc1	-5	11	15	5	36	8	-1	x	x
CCN1C[C@@H]2[C@@H]3C(=O)N(Cc4ccccc4)C(=O)[C@@H]3[C@](C)(C1=O)N2C(=O)c1ccc(F)cc1	-6	x	x	x	x	x	x	x	x
CCN(c1ccccc1)S(=O)(=O)c1ccc(Cl)c(NC(=O)CNC(C)c2ccccc2)c1 (stereo unspecified)	-4	-11	x	28*	50*	22	37*	29	-2
COc1ccc(N(CC(=O)NCCc2ccc(C)cc2)S(=O)(=O)c2c(C)noc2C)cc1	-6	-4	-3	55*	27	34*	-20	84*	4
OCCN(CC(O)Cn1ccc2ccccc21)CC(O)Cn1ccc2ccccc21 (stereo unspecified)	-3	19	10	11	39	15	5	x	x
CCN(CC)C(=O)[C@H]1C[C@H](CC(=O)NCCc2ccccn2)C(=O)N2CCc3c([nH]c4ccc(Cl)cc34)[C@]12C	-5	-31	x	11	-22	x	x	x	x
O=C(Nc1cccc(Cl)c1)Nc1ccc2c(c1)OCO2	-1	15	-11	69	32	9	6	x	x
O=C(CNC(=O)c1ccc(Oc2ccccc2)cc1)OCc1ccc(Br)cc1	-2	17	-6	8	34	8	3	x	x
